Test results reported in paper PMC11374989 (Asian Journal of Pharmaceutical Sciences, 2024).
Values after ≈ are worked out from the molar mass of the structure shown.

How the values were obtained:
[1] = Visualization of skin penetration by CLSM; assay type: in vitro ADME, BALB/c-nu nude mice; settings: 6 h treatment
Outline: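 Dorsal skin was excised from six-week-old male BALB/c-nu nude mice and cleared of subcutaneous tissue. It was exposed to C6-loaded nanoparticles of the test compound, since the compound itself fluoresces weakly. Skin was processed as in the HPLC retention study, then imaged by confocal microscopy. Mean skin fluorescence intensity was calculated per group.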

TNF-α = assay: Anti-inflammatory activity, ELISA, LPS-treated HaCaT cells; assay type: cell-based; settings: 5 µmol/l for 12 h, then 1 µg/ml LPS 24 h, vs LPS, n = 3
Outline: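 HaCaT cells were grown in DMEM with 10% FBS and 1% penicillin at 37 °C and 5% CO2. They were seeded in 6-well plates and precultured to 80% confluence. Test compound was given for 12 h, then 1 µg/ml LPS for 24 h. Medium-only (36 h) and LPS-only groups served as controls. TNF-α in the supernatant was measured by ELISA; n = 3.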

IL-8 mRNA = assay: RT-PCR of inflammatory factors, LPS-treated HaCaT cells; assay type: cell-based; settings: 5 µmol/l for 12 h, then 1 µg/ml LPS 24 h, n = 3
P. acnes [2] = assay: Minimum inhibition concentration; assay type: cell-based, Propionibacterium acnes; settings: P. acnes (GDMCC 1.243), anaerobic, 1.5 × 10^6 CFU/ml, 48 h
Outline: (§1)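 The parent compound was dissolved in DMSO/saline (1:9) and NPs were diluted in water. Samples were serially diluted (1:1 to 1:256, v/v) in LB or RCM broth and incubated 48 h with bacteria. Growth was scored visually. P. acnes (GDMCC 1.243) was grown on RCM at 37 °C anaerobically; S. aureus (GDMCC 1.1220) and S. epidermidis (GDMCC 1.143) were grown on NA at 37 °C.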

[3] = tested on: P. acnes-induced skin inflammation; assay: P. acnes infection; assay type: in vivo, BALB/c-nu mice
Outline: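 Six-week-old male BALB/c-nu mice were acclimatized 3 d. They received P. acnes (1.5 × 10^8 CFU/ml) daily by intradermal injection into dorsal skin at 0.05 ml/10 g; the blank group was not injected. Test compound in 1 mg/ml Carbopol 940 hydrogel was applied topically to the inflamed area at 0.05 g/10 g; controls were left untreated. Swelling length and width were measured by caliper, with volume V = a×b²/2.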

Sep. = assay: Minimum inhibition concentration; assay type: cell-based, Staphylococcus epidermidis; settings: Sep. (GDMCC 1.143), 1.5 × 10^6 CFU/ml, 48 h
Outline: as §1

Sau. = assay: Minimum inhibition concentration; assay type: cell-based, Staphylococcus aureus; settings: Sau. (GDMCC 1.1220), 1.5 × 10^6 CFU/ml, 48 h
Outline: as §1

P. acnes [4] = assay: In vivo antibacterial efficiency; set-up: species or system BALB/c-nu mice; settings: after 7 d of treatment, vs control, n = 3
Outline: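 Six-week-old male BALB/c-nu mice were acclimatized for 3 d. They received daily intradermal dorsal injections of P. acnes at 1.5 x 10^8 CFU/ml, 0.05 ml/10 g. Test compound in 1 mg/ml Carbopol 940 hydrogel was applied topically at 0.05 g/10 g; controls were untreated. At the end, 8 mm punch biopsies were homogenized in 2 ml PBS and diluted 10 times. A 0.1 ml aliquot was plated on RCM and grown anaerobically at 37 °C for 48 h. Colonies were counted and expressed as treated vs control (%).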

NF-κB (p65) = assay: Immunohistochemical observation of skin; assay type: in vivo, BALB/c-nu mice; settings: after 7 d topical hydrogel, vs control group, n = 3
Outline: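 P. acnes-infected nude mice were treated topically with 1 mg/ml hydrogel. Skin was collected at the end of treatment and paraffin sections were immunostained with mouse anti-NF-κB p65 antibody (1:400). Staining was quantified as average optical density (AOD) per group by image analysis.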

[5] = Oil-water distribution coefficient; assay type: physicochemical; settings: n-octanol/water, logP Average, 25 °C, n = 3

Row | Compound | Penetration of C6 into the skin (CLSM) [1] | TNF-α expression level in supernatant (TNF-α) | IL-8 mRNA expression (IL-8 mRNA) | MIC (P. acnes [2]) | Body weight and skin tolerance ([3]; 7-d treatment period, topical 1 mg/ml hydrogel) | Reduction in swelling volume ([3]; Day 7 of treatment, topical 1 mg/ml hydrogel (Carbopol 940), 0.05 g/10 g, n = 6) | Histomorphological observation (HE staining) of skin ([3]; after 7 d topical 1 mg/ml hydrogel) | MIC (Sep.) | MIC (Sau.) | Quantity of P. acnes in the skin (P. acnes [4]) | NF-κB p65 expression in skin (AOD) (NF-κB (p65)) | logP at 24 h [5]
1 | CCN(CC)c1ccc2cc(-c3nc4ccccc4s3)c(=O)oc2c1 [C6, coumarin-6] | solely observable in the skin's stratum corneum |  |  |  |  |  |  |  |  |  |  | 
2 | CC(C)(C)c1ccc(S(=O)(=O)/C=C/C#N)cc1 [BAY11-7085] |  | substantially suppressed TNF-α expression | restored to normal baseline levels |  |  |  |  |  |  |  |  | 
3 | C[C@H]1COC2=C1C(=O)C(=O)c1c2ccc2c1CCCC2(C)C [CTS, Cryptotanshinone] |  | although reduced, did not reach statistical significance |  | 250 µM (≈ 74.1 µg/mL) | no significant weight loss or skin dryness and erythema | 64.9% | reduction in skin thickness, accompanied by a decrease in keratinization | 125 µM (≈ 37 µg/mL) | 125 µM (≈ 37 µg/mL) | significantly reduced the quantity of P. acnes in the skin | slight reduction in NF-κB p65 expression | 4.49
